Laboratory results from ChEMBL document CHEMBL1152560, “Substituted 2-arylbenzothiazoles as kinase inhibitors: hit-to-lead optimization” (Bioorg Med Chem, 2009).

How the values were obtained:
[1] = target: Dual specificity mitogen-activated protein kinase kinase 1 (Homo sapiens) (UniProt Q02750); assay: Residual activity of wild type MEK1 at 1 uM by microplate scintillation counting
[2] = target: Ribosomal protein S6 kinase alpha-2 (Homo sapiens) (UniProt Q15349); assay: Residual activity of RPS6KA2 at 10 uM by microplate scintillation counting
[3] = target: T1, Serine/threonine-protein kinase 3 (Homo sapiens) (UniProt Q13188); assay: Residual activity of MST2 at 0.1 uM by microplate scintillation counting
T1 sequence (whole entry): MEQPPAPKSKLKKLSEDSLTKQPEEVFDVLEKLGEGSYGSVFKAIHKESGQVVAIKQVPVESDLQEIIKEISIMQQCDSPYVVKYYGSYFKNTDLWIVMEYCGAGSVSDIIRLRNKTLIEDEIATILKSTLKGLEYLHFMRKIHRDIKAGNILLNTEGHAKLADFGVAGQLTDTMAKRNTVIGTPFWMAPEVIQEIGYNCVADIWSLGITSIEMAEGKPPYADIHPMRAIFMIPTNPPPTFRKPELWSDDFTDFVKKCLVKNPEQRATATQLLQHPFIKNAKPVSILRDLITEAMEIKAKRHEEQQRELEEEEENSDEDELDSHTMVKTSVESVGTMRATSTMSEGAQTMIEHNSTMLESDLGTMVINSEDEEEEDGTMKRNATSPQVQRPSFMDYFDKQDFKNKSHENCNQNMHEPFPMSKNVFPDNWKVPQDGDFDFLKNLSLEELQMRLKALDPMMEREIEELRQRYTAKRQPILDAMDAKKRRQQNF

[4] = target: Tyrosine-protein kinase ABL2 (Homo sapiens) (UniProt P42684); assay: Residual activity of ABL2 at 0.1 uM by microplate scintillation counting
Tyrosine-protein kinase ABL2 (Homo sapiens), sequence (P42684 whole entry): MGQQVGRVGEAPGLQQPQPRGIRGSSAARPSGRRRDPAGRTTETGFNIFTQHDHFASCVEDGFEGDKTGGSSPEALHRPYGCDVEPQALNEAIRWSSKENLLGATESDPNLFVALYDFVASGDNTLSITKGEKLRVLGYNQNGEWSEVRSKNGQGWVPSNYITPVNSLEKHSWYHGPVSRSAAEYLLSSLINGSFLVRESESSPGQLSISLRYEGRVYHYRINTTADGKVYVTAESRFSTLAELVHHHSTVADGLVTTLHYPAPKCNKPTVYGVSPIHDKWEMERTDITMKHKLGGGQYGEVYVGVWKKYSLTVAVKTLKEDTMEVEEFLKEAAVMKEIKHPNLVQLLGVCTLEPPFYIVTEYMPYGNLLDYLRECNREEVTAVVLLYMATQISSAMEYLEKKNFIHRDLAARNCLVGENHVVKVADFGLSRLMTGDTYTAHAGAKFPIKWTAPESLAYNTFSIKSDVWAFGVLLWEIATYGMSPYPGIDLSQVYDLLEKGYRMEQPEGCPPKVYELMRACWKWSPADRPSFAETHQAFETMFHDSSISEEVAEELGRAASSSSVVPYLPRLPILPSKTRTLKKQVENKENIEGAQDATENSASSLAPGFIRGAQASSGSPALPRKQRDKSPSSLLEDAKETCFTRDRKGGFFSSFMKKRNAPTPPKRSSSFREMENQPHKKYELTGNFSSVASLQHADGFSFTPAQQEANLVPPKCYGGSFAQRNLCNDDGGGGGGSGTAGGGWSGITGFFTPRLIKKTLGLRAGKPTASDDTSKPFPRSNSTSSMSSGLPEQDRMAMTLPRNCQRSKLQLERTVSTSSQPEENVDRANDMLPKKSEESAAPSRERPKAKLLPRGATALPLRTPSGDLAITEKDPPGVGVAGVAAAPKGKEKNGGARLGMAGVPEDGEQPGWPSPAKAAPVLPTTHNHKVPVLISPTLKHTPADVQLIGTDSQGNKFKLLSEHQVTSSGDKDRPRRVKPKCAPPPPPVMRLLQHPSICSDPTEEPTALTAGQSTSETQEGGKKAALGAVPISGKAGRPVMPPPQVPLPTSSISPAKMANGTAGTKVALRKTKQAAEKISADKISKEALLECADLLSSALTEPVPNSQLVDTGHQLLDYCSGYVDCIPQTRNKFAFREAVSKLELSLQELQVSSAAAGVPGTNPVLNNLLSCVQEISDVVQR

[5] = target: Cyclin-dependent kinase 4/cyclin D1 (Homo sapiens) (UniProt P11802+P24385); assay: Residual activity of CDK4/Cyclin D1 at 1 uM by microplate scintillation counting; format: protein-complex assay
[6] = target: Glycogen synthase kinase-3 alpha (Homo sapiens) (UniProt P49840); assay: Residual activity of GSK3alpha at 1 uM by microplate scintillation counting
Glycogen synthase kinase-3 alpha (Homo sapiens), sequence (P49840 2-483 limits assumed): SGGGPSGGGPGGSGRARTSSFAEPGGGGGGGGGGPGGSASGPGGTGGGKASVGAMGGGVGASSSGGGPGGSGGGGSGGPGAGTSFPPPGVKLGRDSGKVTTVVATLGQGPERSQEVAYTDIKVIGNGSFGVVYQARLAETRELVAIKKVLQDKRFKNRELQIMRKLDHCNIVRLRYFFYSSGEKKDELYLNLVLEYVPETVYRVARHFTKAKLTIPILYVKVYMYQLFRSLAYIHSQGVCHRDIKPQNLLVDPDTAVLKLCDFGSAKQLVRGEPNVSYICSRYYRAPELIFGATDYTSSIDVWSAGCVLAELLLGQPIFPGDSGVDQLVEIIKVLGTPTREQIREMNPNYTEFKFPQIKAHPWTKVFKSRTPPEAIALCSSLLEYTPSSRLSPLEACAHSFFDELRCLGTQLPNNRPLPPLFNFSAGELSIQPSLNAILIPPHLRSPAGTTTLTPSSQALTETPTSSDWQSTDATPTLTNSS

[7] = target: T2, Serine/threonine-protein kinase TBK1 (Homo sapiens) (UniProt Q9UHD2); assay: Residual activity of TBK1 at 1 uM by microplate scintillation counting
T2 sequence (whole entry): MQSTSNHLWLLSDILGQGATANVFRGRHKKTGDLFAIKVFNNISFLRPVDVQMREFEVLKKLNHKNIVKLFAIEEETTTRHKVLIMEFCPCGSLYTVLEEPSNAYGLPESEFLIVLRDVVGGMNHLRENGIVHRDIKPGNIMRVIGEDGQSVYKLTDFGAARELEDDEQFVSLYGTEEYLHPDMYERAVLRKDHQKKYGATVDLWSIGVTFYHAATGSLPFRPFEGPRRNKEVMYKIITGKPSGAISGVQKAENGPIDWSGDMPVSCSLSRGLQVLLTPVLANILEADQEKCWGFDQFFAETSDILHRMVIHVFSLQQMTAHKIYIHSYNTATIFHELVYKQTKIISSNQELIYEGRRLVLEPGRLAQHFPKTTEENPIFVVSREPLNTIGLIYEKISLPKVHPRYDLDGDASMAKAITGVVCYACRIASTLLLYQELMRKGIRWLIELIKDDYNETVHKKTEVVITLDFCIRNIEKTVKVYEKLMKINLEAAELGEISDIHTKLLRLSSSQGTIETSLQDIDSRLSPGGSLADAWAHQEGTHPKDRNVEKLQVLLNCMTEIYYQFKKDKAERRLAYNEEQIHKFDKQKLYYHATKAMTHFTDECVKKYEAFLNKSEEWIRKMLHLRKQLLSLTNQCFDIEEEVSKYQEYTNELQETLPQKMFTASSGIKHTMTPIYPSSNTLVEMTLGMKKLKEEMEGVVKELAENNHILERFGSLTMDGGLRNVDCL

[8] = target: Leukocyte tyrosine kinase receptor (Homo sapiens) (UniProt P29376); assay: Residual activity of LTK at 10 uM by microplate scintillation counting
Leukocyte tyrosine kinase receptor (Homo sapiens), sequence (P29376 whole entry): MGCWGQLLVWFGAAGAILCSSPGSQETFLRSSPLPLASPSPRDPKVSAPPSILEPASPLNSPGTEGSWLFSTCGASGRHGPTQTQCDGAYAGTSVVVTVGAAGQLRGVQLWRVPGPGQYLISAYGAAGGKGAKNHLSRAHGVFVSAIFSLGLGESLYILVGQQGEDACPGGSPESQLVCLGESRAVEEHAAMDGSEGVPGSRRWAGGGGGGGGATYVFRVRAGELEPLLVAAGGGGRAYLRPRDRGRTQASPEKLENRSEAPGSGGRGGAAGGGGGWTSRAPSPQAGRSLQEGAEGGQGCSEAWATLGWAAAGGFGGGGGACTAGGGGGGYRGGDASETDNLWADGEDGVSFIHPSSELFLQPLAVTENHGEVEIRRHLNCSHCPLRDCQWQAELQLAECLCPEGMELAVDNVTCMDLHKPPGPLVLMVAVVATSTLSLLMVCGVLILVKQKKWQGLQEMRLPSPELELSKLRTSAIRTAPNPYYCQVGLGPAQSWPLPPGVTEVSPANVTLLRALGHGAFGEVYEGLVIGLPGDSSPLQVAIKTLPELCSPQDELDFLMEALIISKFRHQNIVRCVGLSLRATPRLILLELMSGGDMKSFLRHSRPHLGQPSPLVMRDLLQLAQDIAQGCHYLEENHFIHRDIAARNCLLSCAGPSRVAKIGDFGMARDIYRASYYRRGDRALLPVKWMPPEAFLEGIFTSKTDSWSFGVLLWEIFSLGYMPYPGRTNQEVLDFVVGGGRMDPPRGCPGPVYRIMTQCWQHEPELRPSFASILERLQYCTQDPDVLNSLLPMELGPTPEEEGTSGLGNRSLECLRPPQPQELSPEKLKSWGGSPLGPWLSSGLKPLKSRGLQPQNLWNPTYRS

Angiopoietin-1 receptor = Angiopoietin-1 receptor (Homo sapiens, UniProt Q02763); assay: Inhibition of TIE2 in human HCT116 cells by cellular phosphorylation assay; format: cell-based, HCT-116
Angiopoietin-1 receptor, sequence (Q02763 whole entry): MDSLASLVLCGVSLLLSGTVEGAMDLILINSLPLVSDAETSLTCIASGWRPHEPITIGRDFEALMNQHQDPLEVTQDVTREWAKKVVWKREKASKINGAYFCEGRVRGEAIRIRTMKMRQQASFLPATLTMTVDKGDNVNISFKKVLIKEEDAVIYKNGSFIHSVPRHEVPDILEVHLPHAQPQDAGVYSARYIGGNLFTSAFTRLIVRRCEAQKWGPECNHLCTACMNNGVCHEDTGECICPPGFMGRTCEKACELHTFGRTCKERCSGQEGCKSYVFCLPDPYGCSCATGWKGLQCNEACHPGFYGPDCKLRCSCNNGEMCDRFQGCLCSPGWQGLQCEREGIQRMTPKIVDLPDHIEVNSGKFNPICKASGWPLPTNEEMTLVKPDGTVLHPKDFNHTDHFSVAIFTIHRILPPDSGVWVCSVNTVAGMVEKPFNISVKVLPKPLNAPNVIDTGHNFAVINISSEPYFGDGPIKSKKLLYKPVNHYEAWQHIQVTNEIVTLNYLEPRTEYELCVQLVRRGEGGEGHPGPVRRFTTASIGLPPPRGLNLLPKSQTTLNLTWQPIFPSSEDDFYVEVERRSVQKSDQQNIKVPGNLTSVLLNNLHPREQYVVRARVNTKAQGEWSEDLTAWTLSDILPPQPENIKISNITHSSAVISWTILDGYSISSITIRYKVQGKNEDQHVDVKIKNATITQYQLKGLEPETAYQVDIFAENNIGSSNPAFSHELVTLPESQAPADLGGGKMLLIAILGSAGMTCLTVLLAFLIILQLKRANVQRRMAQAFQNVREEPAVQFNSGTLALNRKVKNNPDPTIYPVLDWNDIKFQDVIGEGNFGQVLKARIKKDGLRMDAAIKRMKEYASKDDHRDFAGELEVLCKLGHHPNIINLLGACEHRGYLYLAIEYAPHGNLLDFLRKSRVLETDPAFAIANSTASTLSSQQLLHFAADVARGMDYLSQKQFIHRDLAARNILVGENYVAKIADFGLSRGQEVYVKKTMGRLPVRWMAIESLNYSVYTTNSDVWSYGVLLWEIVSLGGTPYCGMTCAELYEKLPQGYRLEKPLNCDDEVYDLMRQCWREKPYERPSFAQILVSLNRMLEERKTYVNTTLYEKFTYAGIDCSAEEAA
Summary of the method: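 TIE2 autophosphorylation in cells expressing the receptor. Compound was applied, cells were stimulated, then lysed with phosphoprotein levels preserved. Phosphorylation was quantified by sandwich ELISA with a receptor-specific capture antibody and anti-phosphotyrosine antibody, relative to the stimulated high control.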

[9] = target: T3, Muscle, skeletal receptor tyrosine-protein kinase (Homo sapiens) (UniProt O15146); assay: Residual activity of MUSK at 10 uM by microplate scintillation counting
T3 sequence (whole entry): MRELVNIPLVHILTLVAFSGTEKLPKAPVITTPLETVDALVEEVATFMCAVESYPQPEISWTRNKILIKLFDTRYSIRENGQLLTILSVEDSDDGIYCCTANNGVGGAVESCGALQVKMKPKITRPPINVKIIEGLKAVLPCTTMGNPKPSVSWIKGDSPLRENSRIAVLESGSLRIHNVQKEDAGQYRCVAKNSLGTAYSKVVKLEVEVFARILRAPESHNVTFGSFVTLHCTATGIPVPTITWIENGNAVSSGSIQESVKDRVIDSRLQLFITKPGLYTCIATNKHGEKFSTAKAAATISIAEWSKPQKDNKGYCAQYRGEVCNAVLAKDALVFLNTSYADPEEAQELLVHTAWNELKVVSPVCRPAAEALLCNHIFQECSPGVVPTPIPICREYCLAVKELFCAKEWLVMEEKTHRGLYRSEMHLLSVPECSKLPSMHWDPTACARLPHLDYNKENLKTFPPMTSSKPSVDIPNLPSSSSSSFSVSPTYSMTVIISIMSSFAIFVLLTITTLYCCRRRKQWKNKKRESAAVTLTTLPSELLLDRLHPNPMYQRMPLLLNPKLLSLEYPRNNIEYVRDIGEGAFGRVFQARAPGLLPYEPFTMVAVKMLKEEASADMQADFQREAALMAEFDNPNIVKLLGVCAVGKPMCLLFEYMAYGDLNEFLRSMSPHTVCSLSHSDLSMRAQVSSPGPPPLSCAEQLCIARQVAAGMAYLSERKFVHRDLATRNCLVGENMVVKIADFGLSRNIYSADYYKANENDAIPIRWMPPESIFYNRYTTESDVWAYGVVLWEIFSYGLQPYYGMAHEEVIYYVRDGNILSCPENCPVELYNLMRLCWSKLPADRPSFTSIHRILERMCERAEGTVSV

[10] = target: Myosin light chain kinase 2, skeletal/cardiac muscle (Homo sapiens) (UniProt Q9H1R3); assay: Residual activity of MYLK2 at 0.1 uM by microplate scintillation counting
Myosin light chain kinase 2, skeletal/cardiac muscle (Homo sapiens), sequence (Q9H1R3 whole entry): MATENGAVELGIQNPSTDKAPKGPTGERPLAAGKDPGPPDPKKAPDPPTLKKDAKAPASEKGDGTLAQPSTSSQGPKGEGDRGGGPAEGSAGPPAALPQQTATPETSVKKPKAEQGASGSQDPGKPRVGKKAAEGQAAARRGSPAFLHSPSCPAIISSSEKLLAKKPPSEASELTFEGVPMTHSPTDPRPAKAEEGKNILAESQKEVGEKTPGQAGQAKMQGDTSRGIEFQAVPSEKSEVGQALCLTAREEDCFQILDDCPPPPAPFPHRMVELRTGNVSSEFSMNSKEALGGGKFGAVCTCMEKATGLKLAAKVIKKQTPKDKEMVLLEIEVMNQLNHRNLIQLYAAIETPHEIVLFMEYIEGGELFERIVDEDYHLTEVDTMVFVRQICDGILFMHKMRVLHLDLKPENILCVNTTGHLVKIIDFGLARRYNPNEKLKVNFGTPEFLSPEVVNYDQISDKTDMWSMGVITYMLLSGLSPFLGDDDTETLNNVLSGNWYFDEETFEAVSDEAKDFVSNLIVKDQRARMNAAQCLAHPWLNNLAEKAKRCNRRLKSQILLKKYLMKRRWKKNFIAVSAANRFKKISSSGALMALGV

Dual specificity mitogen-activated protein kinase kinase 1 (Homo sapiens), sequence (Q02750 whole entry): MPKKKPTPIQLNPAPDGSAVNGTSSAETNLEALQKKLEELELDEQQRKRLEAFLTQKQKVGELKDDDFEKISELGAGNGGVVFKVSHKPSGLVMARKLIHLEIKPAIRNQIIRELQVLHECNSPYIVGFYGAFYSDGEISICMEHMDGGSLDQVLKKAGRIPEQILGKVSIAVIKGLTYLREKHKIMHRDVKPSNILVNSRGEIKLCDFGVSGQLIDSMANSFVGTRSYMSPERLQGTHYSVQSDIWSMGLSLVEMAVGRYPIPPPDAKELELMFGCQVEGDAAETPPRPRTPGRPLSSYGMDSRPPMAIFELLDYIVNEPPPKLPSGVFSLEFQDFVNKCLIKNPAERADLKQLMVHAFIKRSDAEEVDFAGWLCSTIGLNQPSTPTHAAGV

Row | SMILES | residual activity [1] | residual activity [2] | residual activity [3] | residual activity [4] | residual activity [5] | residual activity [6] | residual activity [7] | residual activity [8] | EC50 (Angiopoietin-1 receptor) | residual activity [9] | residual activity [10]
1 | COc1cc2c(Oc3ccc(-c4nc5ccccc5s4)cc3)ncnc2cc1OCCCN1CCN(C)CC1 | 53% | 44% | 90% | 100% | 100% | 87% | 85% | 163% | 540 nM | 44% | 83%
2 | COc1cc2c(Oc3ccc(-c4nc5ccccc5s4)cc3)ncnc2cc1OCCCN1CCCC1 | 59% | 81% | 82% | 116% | 98% | 83% | 92% | 200% | 140 nM | 46% | 33%
3 | COc1cc2c(Oc3ccc(-c4nc5ccccc5s4)cc3F)ncnc2cc1OCCCN1CCN(C)CC1 | 52% | 39% | 92% | 96% | 94% | 96% | 99% | 89% | 300 nM | 41% | 93%
